In ChEMBL document CHEMBL4354813, “Design, Synthesis, and Pharmacological Evaluation of Potent Positive Allosteric Modulators of the Glucagon-like Peptide-1 Receptor (GLP-1R)” (J Med Chem, 2020):
pIC50: −log10 of the molar value. Calls of active or inactive are those of the source. The calls are words filed in the database; no cut-off is given here.

Assays:
[1] = biological target: Cytochrome P450 3A4 (Homo sapiens, UniProt P08684); test: Inhibition of CYP3A4 (unknown origin) using testosterone as substrate; type: ADME
[2] = test system: Mus musculus; test: Suppression of blood glucose concentration in ob/ob C57Bl/6J mouse model of T2DM at 30 mg/kg, po dosed 1 hrs before test and treated with 60 mg/kg, po OATP/MRP2 inhibitor rifampicin 2.5 hrs prior to oral glucose-tolerance test; type: functional, organism-based
In short: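 Male ob/ob mice aged 10–11 weeks, n=7, randomised on blood glucose and fasted overnight. Rifampicin 60 mg/kg p.o. 2.5 h before the oGTT, compound 30 mg/kg p.o. 1 h before, GLP1(9-36)NH2 i.p. 15 min before, each given as indicated. Glucose 2 g/kg orally. Tail-vein glucose by glucometer at 0, 15, 30, 60 and 90 min.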

[3] = Apparent permeability from apical and basolateral in human Caco2/TC7 cells at apical pH 6.5 with 0.5% BSA and basolateral pH 7.4 with 5% BSA at 20 uM incubated for 2 hrs by LC-MS/MS analysis; conditions: caco2/tc7, pH 6.5 apical, pH 7.4 basolateral
[4] = biological target: T1, Gastric inhibitory polypeptide receptor (Homo sapiens) (UniProt P48546); test: Activity at human GIPR expressed in PSC-HEK293 cells incubated for 30 mins by HTRF cAMP assay; type: functional, cell-based
T1 sequence (whole entry): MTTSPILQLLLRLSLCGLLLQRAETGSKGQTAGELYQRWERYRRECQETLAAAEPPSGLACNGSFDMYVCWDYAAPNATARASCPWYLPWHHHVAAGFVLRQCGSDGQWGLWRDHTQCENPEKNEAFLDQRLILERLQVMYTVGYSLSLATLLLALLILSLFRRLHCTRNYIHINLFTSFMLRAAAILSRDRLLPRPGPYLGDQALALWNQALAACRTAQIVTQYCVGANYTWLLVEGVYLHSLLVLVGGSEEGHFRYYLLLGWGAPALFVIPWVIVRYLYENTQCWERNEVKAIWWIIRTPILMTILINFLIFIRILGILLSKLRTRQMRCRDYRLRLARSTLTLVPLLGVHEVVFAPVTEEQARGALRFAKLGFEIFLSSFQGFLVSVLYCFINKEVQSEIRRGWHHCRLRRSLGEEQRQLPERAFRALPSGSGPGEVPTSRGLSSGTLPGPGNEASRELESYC

[5] = Stability in mouse plasma by LC-MS/MS analysis; type: ADME, cell-free
[6] = Volume of distribution at steady state in Wistar rat at 3 mg/kg, iv administered as single dose treated 2 hrs after dosing with 40 mg/kg, po OATP/MRP2 inhibitor rifampicin and measured up to 24 hrs ESI-LC/MS-MS analysis; type: ADME, organism-based; conditions: in vivo, read-out: Vdss
[7] = Cmax in Wistar rat at 10 mg/kg, po administered as single dose treated 2 hrs after dosing with 40 mg/kg, po OATP/MRP2 inhibitor rifampicin and measured up to 24 hrs ESI-LC/MS-MS analysis; type: ADME, organism-based; parameters: dose 10 mg/kg, route oral; conditions: in vivo
In short: (§1)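 Male Wistar rats (n=3 per route) pretreated orally with rifampicin 40 mg/kg (0.6% methylcellulose, 0.5% Tween 80 in water) 2 h before compound, given 3 mg/kg i.v. in Glycoferol/Cremophor-water solution or 10 mg/kg p.o. wet-milled suspension. Plasma sampled up to 24 h; ESI-LC/MS-MS after acetonitrile precipitation (LOQ 1 ng/mL); noncompartmental analysis.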

[8] = Clearance in C57Bl6 mouse at 3 mg/kg, iv administered as single dose measured up to 24 hrs ESI-LC/MS-MS analysis; type: ADME, organism-based; conditions: in vivo
In short: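 Female C57Bl6 mice (n=24) given single 3 mg/kg i.v. in solution (75% water : 25% of 75% Glycoferol/25% Cremophor); plasma sampled at 0.083, 0.25, 0.5, 1, 2, 4, 6, 8, 24 h; heparinized plasma after acetonitrile protein precipitation analysed by ESI-LC/MS-MS (LOQ 5 ng/mL); noncompartmental parameters with linear trapezoidal calculation.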

[9] = Metabolic lability in human liver microsomes incubated up to 20 mins by LC-MS/MS analysis
[10] = Clearance in Wistar rat at 3 mg/kg, iv administered as single dose measured up to 24 hrs ESI-LC/MS-MS analysis; conditions: in vivo
[11] = Metabolic lability in mouse liver microsomes incubated up to 20 mins by LC-MS/MS analysis
[12] = test system: Mus musculus; test: Suppression of blood glucose concentration in 0.3 to 4.5 mg/kg, ip GLP1(9-36)NH2-treated normoglycemic C57Bl/6J mouse at 30 mg/kg, po dosed 1 hrs before test by oral glucose-tolerance test; type: functional, organism-based
In short: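 Male C57Bl/6J mice aged 10–11 weeks, n=6, fasted overnight. Rifampicin 60 mg/kg p.o. 2.5 h before the oGTT, compound p.o. 1 h before, GLP1(9-36)NH2 i.p. (0.3, 1, 3, 4.5 mg/kg) 15 min before. Glucose 2 g/kg orally. Tail-vein blood glucose by glucometer at 0, 15, 30, 60 and 90 min.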

[13] = AUClast in Wistar rat at 10 mg/kg, po administered as single dose treated 2 hrs after dosing with 40 mg/kg, po OATP/MRP2 inhibitor rifampicin and measured up to 24 hrs ESI-LC/MS-MS analysis; type: ADME, organism-based; parameters: dose 10 mg/kg, time < 24 hr, route oral; conditions: in vivo; in short: as §1
[14] = Cmax in Wistar rat at 10 mg/kg, po administered as single dose measured up to 24 hrs ESI-LC/MS-MS analysis; type: ADME, organism-based; parameters: dose 10 mg/kg, route oral; conditions: in vivo
In short: (§2)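 Single dose of compound: 3 mg/kg i.v. in solution (75% water : 25% of 75% Glycoferol/25% Cremophor) or 10 mg/kg p.o. as wet-milled suspension (0.6% methylcellulose, 0.5% Tween 80 in water); male Wistar rats n=3 per route, female C57Bl6 mice n=24 per route. Plasma sampled 0.25–24 h (p.o.), 0.083–24 h (i.v.); heparinized plasma, acetonitrile precipitation, ESI-LC/MS-MS (LOQ 1 ng/mL rat, 5 ng/mL mouse); noncompartmental analysis, linear trapezoidal.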

[15] = Oral bioavailability in Wistar rat at 10 mg/kg administered as single dose measured up to 24 hrs ESI-LC/MS-MS analysis; type: ADME, organism-based; conditions: in vivo; in short: as §2
[16] = Clearance in human hepatocytes assessed per million cells by LC-MS/MS analysis; type: ADME, cell-based, Hepatocyte
In short: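 Intrinsic clearance in primary human hepatocytes ([…] as printed) or mouse hepatocytes, compound 0.5–5 µM; quinidine or ketoconazole added to define CYP2D6/CYP3A4 contribution; LC-MS/MS analysis.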

[17] = test system: Pancreatic islet; test: Inhibition of glucose-stimulated insulin secretion in dispersed GLP-1(-/-) mouse pancreatic islets at 10 uM incubated for 2 hrs by ELISA; type: functional, cell-based

Sequence of Cytochrome P450 3A4 (P08684 whole entry): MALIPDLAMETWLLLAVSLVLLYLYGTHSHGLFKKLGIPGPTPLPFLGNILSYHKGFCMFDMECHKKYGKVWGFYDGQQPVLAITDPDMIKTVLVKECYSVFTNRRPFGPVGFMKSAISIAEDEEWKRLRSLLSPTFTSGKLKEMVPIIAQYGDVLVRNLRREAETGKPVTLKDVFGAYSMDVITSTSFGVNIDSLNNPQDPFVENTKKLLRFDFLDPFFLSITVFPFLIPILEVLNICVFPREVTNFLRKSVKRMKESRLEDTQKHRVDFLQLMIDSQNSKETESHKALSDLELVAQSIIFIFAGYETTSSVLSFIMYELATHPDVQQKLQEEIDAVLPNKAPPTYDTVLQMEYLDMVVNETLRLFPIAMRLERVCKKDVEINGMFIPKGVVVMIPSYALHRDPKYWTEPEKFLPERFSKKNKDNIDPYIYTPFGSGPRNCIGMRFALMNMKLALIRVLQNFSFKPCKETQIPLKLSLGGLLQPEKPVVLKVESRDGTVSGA

CC(C)(C)OC(=O)n1c2c(c3ccccc31)C[C@H]1C(=O)N3C[C@@H](CC(=O)O)C[C@H]3[C@@H]2N1C(=O)CC1CCC(F)(F)CC1
pIC50 [1]: < 4.30
Activity [2]: inactive
Papp [3]: 32 ×10⁻⁷ cm/s
Activity [4]: inactive
Stability [5]: 98%
Vd [6]: 0.815 L/kg
Cmax [7]: 1130 ng/mL
clearance [8]: 109 mL/min/kg
metabolized at 20 min [9]: 20%
CL [10]: 118 mL/min/kg
metabolized at 20 min [11]: 5%
Activity [12]: Dose-dependent effect
AUC(0-t) at 24 h [13]: 7340 ng·h/mL
Cmax [14]: 106 ng/mL
bioavailability [15]: 9%
CLH [16]: 0.184 mL/h/10^6 cells

CC(O)CCN1C[C@H]2c3c(c4ccccc4n3C(=O)OC(C)(C)C)C[C@@H](C1=O)N2C(=O)CC1CCC(F)(F)CC1 (stereo partly drawn)
Activity [4]: inactive
inhibition [17]: Active
